Measurements: ChEMBL document CHEMBL4190254, “Synthesis of sulfamoylbenzamide derivatives as HBV capsid assembly effector” (Eur J Med Chem, 2017)
Active and inactive are the calls of the source. The rule behind the calls is not given here.

Assays:
[1] = target: Core antigen (Hepatitis B virus) (UniProt Q03732); experiment: Inhibition of capsid in HBV infected in human HepAD38 cells assessed as reduction in cccDNA formation by measuring reduction in HBe antigen secretion at 10 uM after 14 days by ELISA relative to control; assay type: cell-based
Chain of Core antigen (Hepatitis B virus) (Q03732 as listed by the source): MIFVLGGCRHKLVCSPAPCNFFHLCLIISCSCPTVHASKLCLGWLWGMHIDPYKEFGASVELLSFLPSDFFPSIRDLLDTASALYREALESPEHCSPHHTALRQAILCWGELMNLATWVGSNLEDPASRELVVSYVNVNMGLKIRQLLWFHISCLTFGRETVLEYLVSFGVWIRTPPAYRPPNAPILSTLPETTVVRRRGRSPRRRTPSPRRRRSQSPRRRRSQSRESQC
Summary of the method: (§1)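 HepAD38 cells, collagen-coated wells, DMEM/F12 with 10% heat-inactivated FBS. Tetracycline withdrawn 7 days to allow DNA synthesis and cccDNA formation; at day 7 tetracycline (0.3 μg/ml) plus compound re-added. Compound at 10 μM or 0.001–10 μM, medium and compound replenished every 5 days. Day-14 supernatant HBeAg by ELISA; EC50 by linear regression.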

[2] = (§2) Cytotoxicity against human CEM cells by CellTiter 96 non-radioactive cell proliferation colorimetric assay; assay type: cell-based, CCRF-CEM; settings: CEM (CCRF-CEM) cells
Summary of the method: (§3)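 A CellTiter 96 colorimetric cell proliferation read-out was used in primary human PBM cells, CEM, Vero and HepG2 cells. CC50 is the concentration that inhibits cell growth by 50%.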

[3] = (§4) Cytotoxicity against African green monkey Vero cells by CellTiter 96 non-radioactive cell proliferation colorimetric assay; assay type: cell-based; settings: chlorocebus sabaeus, Vero cells; summary of the method: as §3
Hepatitis B virus [4] = experiment: Antiviral activity against HBV infected in human HepAD38 cells assessed as reduction in viral replication by RT-PCR method; assay type: functional, organism-based
Summary of the method: (§5)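 HBV DNA replication in HepAD38 cells was quantified by RT-PCR following an earlier published method, with data relative to the untreated control. EC50 (50% inhibition of HBV DNA replication) was derived by linear regression. Values are the mean ± SD of two or three replicates from 2 independent experiments.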

[5] = (§6) Cytotoxicity against human PBMC by CellTiter 96 non-radioactive cell proliferation colorimetric assay; assay type: cell-based; summary of the method: as §3
HepG2 = experiment: Cytotoxicity against human HepG2 cells by CellTiter 96 non-radioactive cell proliferation colorimetric assay; assay type: cell-based; summary of the method: as §3
Core antigen = Core antigen (Hepatitis B virus, UniProt Q03732); experiment: (§7) Inhibition of capsid in HBV infected in human HepAD38 cells assessed as reduction in tetracycline-induced cccDNA formation by measuring reduction in HBe antigen secretion after 14 days by ELISA; assay type: cell-based; summary of the method: as §1
Chain of Core antigen (Q03732 whole entry): as the sequence (Q03732 as listed by the source) above

Hepatitis B virus [6] = experiment: Antiviral activity against HBV infected in human HepAD38 cells assessed as reduction in extracellular viral DNA level by RT-PCR method; assay type: functional, organism-based; summary of the method: as §5
Hepatitis B virus [7] = experiment: Antiviral activity against HBV infected in human HepAD38 cells assessed as reduction in intracellular viral DNA level by RT-PCR method; assay type: functional, organism-based; summary of the method: as §5
Hepatitis B virus [8] = experiment: Antiviral activity against HBV infected in human HepAD38 cells assessed as reduction in intracellular viral DNA level at 10 uM by RT-PCR method relative to control; assay type: functional; design: scale not given: the % may be the effect or the level left
Summary of the method: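 HepAD38 cells; intracellular HBV DNA quantified by RT-PCR, expressed relative to untreated control; single-point inhibition given as percent at 10 μM, mean ± SD of two or three replicates from 2 independent experiments.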

[9] = target: Core antigen (Hepatitis B virus) (UniProt Q03732); experiment: Inhibition of capsid in HBV infected in human HepAD38 cells assessed as reduction in cccDNA formation by measuring reduction in HBe antigen secretion at 3 to 4 uM after 14 days by ELISA relative to control; assay type: cell-based; summary of the method: as §1
CCRF-CEM = experiment: as §2; assay type: cell-based; settings: ccrf-cem; summary of the method: as §3
Vero = experiment: as §4; assay type: cell-based; settings: chlorocebus sabaeus, vero; summary of the method: as §3
PBMC = experiment: as §6; assay type: cell-based; summary of the method: as §3
[10] = target: Core antigen (Hepatitis B virus) (UniProt Q03732); experiment: as §7; assay type: cell-based; summary of the method: as §1
Hepatitis B virus [11] = experiment: Antiviral activity against HBV infected in human HepDES19 cells assessed as reduction in viral replication; assay type: functional, organism-based
Hepatitis B virus [12] = experiment: Inhibition of HBV capsid cp149 assembly expressed in Escherichia coli BL21 assessed as formation of disfigured circular assemblies at 20 uM preincubated for 1 hr followed by NaCl stimulation measured after overnight incubation by uranyl acetate staining based electron microscopic method
Summary of the method: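 Untagged HBV core residues 1–149 expressed in E. coli BL21 (1 mM IPTG, 16 °C overnight), purified as capsids, dissociated to dimers with 4 M urea in carbonate buffer pH 9.5; >95% pure. Dimers preincubated 1 hr with compound (20 μM), then capsid buffer added (final NaCl 300 mM, Cp149 monomer 10 μM); held 4 °C overnight; uranyl acetate negative-stain EM, single-blind.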

| SMILES | inhibition [1] | CC50 [2] | CC50 [3] | EC90 (Hepatitis B virus [4]) | CC50 [5] | CC50 (HepG2) | EC50 (Core antigen) | EC90 (Hepatitis B virus [6]) | EC50 (Hepatitis B virus [7]) | EC90 (Hepatitis B virus [7]) | Activity (Hepatitis B virus [8]) | inhibition [9] | CC50 (CCRF-CEM) | CC50 (Vero) | EC50 (Hepatitis B virus [4]) | CC50 (PBMC) | EC90 [10] | EC50 (Hepatitis B virus [11]) | inhibition (Hepatitis B virus [12]) | EC50 (Hepatitis B virus [6]) |
| --- | --- | --- | --- | --- | --- | --- | --- | --- | --- | --- | --- | --- | --- | --- | --- | --- | --- | --- | --- | --- |
| Nc1ccn([C@@H]2CS[C@H](CO)O2)c(=O)n1 [LAMIVUDINE] | < 1% | > 100 µM | > 100 µM | 0.3 µM | > 100 µM | > 10 µM | > 10 µM | 0.3 µM | < 0.01 µM | 0.7 µM | 74% | – | – | – | – | – | – | – | – | – |
| O=C(Nc1ccc(F)c(F)c1)c1cc(S(=O)(=O)NC2CCCC2)ccc1F | – | – | – | 7.8 µM | – | 37.1 µM | 1.3 µM | 7.8 µM | 0.6 µM | 4.3 µM | – | 90% | 14 µM | 32.7 µM | 0.8 µM | 15.6 µM | 4.6 µM | 0.14 µM | Active | 0.8 µM |
